Test results: ChEMBL document CHEMBL1139673, “Factor VIIa inhibitors: gaining selectivity within the trypsin family” (Bioorg Med Chem Lett, 2006)

Assays:
[1] = biological target: T1, Coagulation factor VII (Homo sapiens, UniProt P08709); assay: Binding affinity to factor 7a
T1 sequence (P08709 whole entry): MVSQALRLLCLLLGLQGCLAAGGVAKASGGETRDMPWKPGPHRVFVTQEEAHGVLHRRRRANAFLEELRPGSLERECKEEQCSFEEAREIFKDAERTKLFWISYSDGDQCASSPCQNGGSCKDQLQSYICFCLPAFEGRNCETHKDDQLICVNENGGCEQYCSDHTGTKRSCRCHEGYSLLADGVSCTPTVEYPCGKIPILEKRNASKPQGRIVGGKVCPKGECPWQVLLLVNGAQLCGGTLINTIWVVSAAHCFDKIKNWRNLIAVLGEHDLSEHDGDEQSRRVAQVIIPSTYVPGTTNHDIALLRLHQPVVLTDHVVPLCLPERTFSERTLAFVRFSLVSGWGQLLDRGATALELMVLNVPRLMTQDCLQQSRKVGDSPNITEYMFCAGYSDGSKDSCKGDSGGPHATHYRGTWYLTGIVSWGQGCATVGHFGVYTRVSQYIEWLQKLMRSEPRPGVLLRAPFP

[2] = organism: Homo sapiens; assay: Selectivity for factor 7a versus trypsin
How it was run: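 Apparent Ki (Morrison tight-binding fit) from two chromogenic assays, both at room temperature with substrate at Km and A405 monitored over time. FVIIa: 7 nM factor VII with 11 nM recombinant soluble human tissue factor in Tris pH 7.4, NaCl, 5.0 mM CaCl2, 1.5 mM EDTA, Tween 20, 10% DMSO; CH3SO2-D-CHA-But-Arg-pNA 500 µM. Trypsin: 10 nM, same buffer without CaCl2; Tosyl-Gly-Pro-Lys-pNA 25 µM.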

SMILES | Ki [1] | Selectivity ratio [2]
COc1ccc(-c2cc(C(CC(=O)O)C(=O)O)cc(-c3nc4cc(C(=N)N)ccc4[nH]3)c2O)cc1 (stereo unspecified) | 2250 nM | 1
N=C(N)c1ccc2[nH]c(-c3cc(C(CC(=O)O)C(=O)O)cc(-c4cccc(Cl)c4Cl)c3O)nc2c1 (stereo unspecified) |  | 44
N=C(N)c1ccc2nc(-c3cc(C(CC(=O)O)C(=O)O)cc(-c4ccccc4[N+](=O)[O-])c3O)[nH]c2c1 (stereo unspecified) | 22 nM | 
N=C(N)c1ccc2[nH]c(-c3cc(C(CC(=O)O)C(=O)O)cc(-c4cccc(OC(F)F)c4)c3O)nc2c1 (stereo unspecified) | 120 nM | 51
COc1ccc(F)cc1-c1cc(C(CC(=O)O)C(=O)O)cc(-c2nc3cc(C(=N)N)ccc3[nH]2)c1O (stereo unspecified) | 330 nM | 52
N=C(N)c1ccc2[nH]c(-c3cc(C(CC(=O)O)C(=O)O)cc(-c4ccccc4)c3O)nc2c1 (stereo unspecified) | 74 nM | 91
N=C(N)c1ccc2[nH]c(-c3cc(C(CC(=O)O)C(=O)O)cc(-c4ccccc4CS)c3O)nc2c1 (stereo unspecified) | 64 nM | 103
N=C(N)c1ccc2nc(-c3cc(C(CC(=O)O)C(=O)O)cc(-c4ccc(F)c(Cl)c4)c3O)[nH]c2c1 (stereo unspecified) | 130 nM | 
N=C(N)c1ccc2[nH]c(-c3cc(C(CC(=O)O)C(=O)O)ccc3O)nc2c1 (stereo unspecified) | 6400 nM | 1
Cc1cccc(NC(=O)Cc2cc(C(CC(=O)O)C(=O)O)cc(-c3nc4cc(C(=N)N)ccc4[nH]3)c2O)c1 (stereo unspecified) | 54 nM | 102
N=C(N)c1ccc2[nH]c(-c3cc(C(CC(=O)O)C(=O)O)cc(-c4ccc(F)c(Cl)c4)c3O)nc2c1 (stereo unspecified) |  | 34
N=C(N)c1ccc2nc(-c3cc(C(CC(=O)O)C(=O)O)cc(-c4cc(F)cc(F)c4)c3O)[nH]c2c1 (stereo unspecified) | 68 nM | 
N=C(N)c1ccc2[nH]c(-c3cc(C(CC(=O)O)C(=O)O)cc(-c4cccc(CO)c4)c3O)nc2c1 (stereo unspecified) |  | 216
N=C(N)c1ccc2[nH]c(-c3cc(C(CC(=O)O)C(=O)O)cc(-c4c(O)cc(Cl)cc4Cl)c3O)nc2c1 (stereo unspecified) | 25 nM | 192
N=C(N)c1ccc2[nH]c(-c3cc(C(CC(=O)O)C(=O)O)cc(-c4cc(N)ccc4O)c3O)nc2c1 (stereo unspecified) | 10 nM | 1790
CC(C)c1cccc(-c2cc(C(CC(=O)O)C(=O)O)cc(-c3nc4ccc(C(=N)N)cc4[nH]3)c2O)c1 (stereo unspecified) | 76 nM | 
N=C(N)c1ccc2nc(-c3cc(C(CC(=O)O)C(=O)O)cc(-c4ccccc4N)c3O)[nH]c2c1 (stereo unspecified) | 420 nM | 
N=C(N)c1ccc2[nH]c(-c3cc(C(CC(=O)O)C(=O)O)cc(-c4cccc(CN)c4)c3O)nc2c1 (stereo unspecified) | 780 nM | 18
N=C(N)c1ccc2[nH]c(-c3cc(C(CC(=O)O)C(=O)O)cc(-c4cc(F)cc(F)c4)c3O)nc2c1 (stereo unspecified) |  | 115

SMILES | Ki [1] | Selectivity ratio [2]
N=C(N)c1ccc2[nH]c(-c3cc(C(CC(=O)O)C(=O)O)cc(-c4cc(F)ccc4O)c3O)nc2c1 (stereo unspecified) |  | 4400
N=C(N)c1ccc2[nH]c(-c3cc(C(CC(=O)O)C(=O)O)cc(-c4ccccc4CO)c3O)nc2c1 (stereo unspecified) | 730 nM | 16
N#Cc1ccc(O)c(-c2cc(C(CC(=O)O)C(=O)O)cc(-c3nc4cc(C(=N)N)ccc4[nH]3)c2O)c1 (stereo unspecified) | 12 nM | 2960
N=C(N)c1ccc2[nH]c(-c3cc(C(CC(=O)O)C(=O)O)cc(-c4ccc(Cl)cc4)c3O)nc2c1 (stereo unspecified) |  | 2
CC(=O)Nc1cccc(-c2cc(C(CC(=O)O)C(=O)O)cc(-c3nc4cc(C(=N)N)ccc4[nH]3)c2O)c1 (stereo unspecified) |  | 118
N=C(N)c1ccc2nc(-c3cc(C(CC(=O)O)C(=O)O)cc(-c4cc(Cl)cc(Cl)c4)c3O)[nH]c2c1 (stereo unspecified) | 27 nM | 
N=C(N)c1ccc2nc(-c3cc(C(CC(=O)O)C(=O)O)cc(-c4ccc(Cl)cc4)c3O)[nH]c2c1 (stereo unspecified) | 440 nM | 
N=C(N)c1ccc2[nH]c(-c3cc(C(CC(=O)O)C(=O)O)cc(-c4cccc(N)c4)c3O)nc2c1 (stereo unspecified) | 36 nM | 250
Cc1cc(C)cc(-c2cc(C(CC(=O)O)C(=O)O)cc(-c3nc4cc(C(=N)N)ccc4[nH]3)c2O)c1 (stereo unspecified) | 29 nM | 1080
N=C(N)c1ccc2[nH]c(-c3cc(C(CC(=O)O)C(=O)O)cc(-c4cc(Cl)cc(Cl)c4O)c3O)nc2c1 (stereo unspecified) | 14 nM | 421
N=C(N)c1ccc2[nH]c(-c3cc(C(CC(=O)O)C(=O)O)cc(-c4ccccc4O)c3O)nc2c1 (stereo unspecified) | 13 nM | 1080
CC(=O)Nc1cccc(-c2cc(C(CC(=O)O)C(=O)O)cc(-c3nc4ccc(C(=N)N)cc4[nH]3)c2O)c1 (stereo unspecified) | 110 nM | 
N=C(N)c1ccc2[nH]c(-c3cc(C(CC(=O)O)C(=O)O)cc(-c4ccc(O)cc4)c3O)nc2c1 (stereo unspecified) | 880 nM | 10
N=C(N)c1ccc2[nH]c(-c3cc(C(CC(=O)O)C(=O)O)cc(-c4ccccc4N)c3O)nc2c1 (stereo unspecified) |  | 41
N=C(N)c1ccc2[nH]c(-c3cc(C(CC(=O)O)C(=O)O)cc(-c4cccnc4)c3O)nc2c1 (stereo unspecified) | 550 nM | 31
N=C(N)c1ccc2[nH]c(-c3cc(C(CC(=O)O)C(=O)O)cc(-c4cccc(O)c4)c3O)nc2c1 (stereo unspecified) | 88 nM | 99
N=C(N)c1ccc2nc(-c3cc(C(CC(=O)O)C(=O)O)cc(-c4cccc(Cl)c4Cl)c3O)[nH]c2c1 (stereo unspecified) | 270 nM | 
COc1ccc(C#N)cc1-c1cc(C(CC(=O)O)C(=O)O)cc(-c2nc3cc(C(=N)N)ccc3[nH]2)c1O (stereo unspecified) | 280 nM | 54
N=C(N)c1ccc2[nH]c(-c3cc(C(CC(=O)O)C(=O)O)cc(-c4cc([N+](=O)[O-])ccc4O)c3O)nc2c1 (stereo unspecified) | 6 nM | 8500

SMILES | Ki [1] | Selectivity ratio [2]
CC(C)(C)c1ccc(-c2cc(C(CC(=O)O)C(=O)O)cc(-c3nc4cc(C(=N)N)ccc4[nH]3)c2O)cc1 (stereo unspecified) | 16000 nM | 1
Cc1ccc(-c2cc(C(CC(=O)O)C(=O)O)cc(-c3nc4ccc(C(=N)N)cc4[nH]3)c2O)cc1 (stereo unspecified) | 420 nM | 
N=C(N)c1ccc2[nH]c(-c3cc(C(CC(=O)O)C(=O)O)cc(-c4ccccc4[N+](=O)[O-])c3O)nc2c1 (stereo unspecified) |  | 25
N=C(N)c1ccc2[nH]c(-c3cc(C(CC(=O)O)C(=O)O)cc(-c4cccc([N+](=O)[O-])c4)c3O)nc2c1 (stereo unspecified) |  | 268
Cc1ccccc1-c1cc(C(CC(=O)O)C(=O)O)cc(-c2nc3cc(C(=N)N)ccc3[nH]2)c1O (stereo unspecified) | 500 nM | 16
CC(C)c1cccc(-c2cc(C(CC(=O)O)C(=O)O)cc(-c3nc4cc(C(=N)N)ccc4[nH]3)c2O)c1 (stereo unspecified) |  | 40
N=C(N)c1ccc2[nH]c(-c3cc(C(CC(=O)O)C(=O)O)cc(-c4cc(Cl)cc(Cl)c4)c3O)nc2c1 (stereo unspecified) |  | 98
Cc1ccc(-c2cc(C(CC(=O)O)C(=O)O)cc(-c3nc4cc(C(=N)N)ccc4[nH]3)c2O)cc1 (stereo unspecified) |  | 8
N=C(N)c1ccc2[nH]c(-c3cc(C(CC(=O)O)C(=O)O)cc(-c4cc(Cl)ccc4O)c3O)nc2c1 (stereo unspecified) | 5.4 nM | 2500
N=C(N)c1ccc2[nH]c(-c3cc(C(CC(=O)O)C(=O)O)cc(-c4cc(Cl)cc(Cl)c4Cl)c3O)nc2c1 (stereo unspecified) | 210 nM | 39
CC(=O)c1cccc(-c2cc(C(CC(=O)O)C(=O)O)cc(-c3nc4cc(C(=N)N)ccc4[nH]3)c2O)c1 (stereo unspecified) | 33 nM | 197
Cc1cccc(-c2cc(C(CC(=O)O)C(=O)O)cc(-c3nc4cc(C(=N)N)ccc4[nH]3)c2O)c1 (stereo unspecified) |  | 108
N=C(N)c1ccc2[nH]c(-c3cc(C(CC(=O)O)C(=O)O)cc(-c4cccc(Cl)c4)c3O)nc2c1 (stereo unspecified) | 66 nM | 59
N#Cc1cccc(-c2cc(C(CC(=O)O)C(=O)O)cc(-c3nc4cc(C(=N)N)ccc4[nH]3)c2O)c1 (stereo unspecified) | 77 nM | 71
N=C(N)c1ccc2[nH]c(-c3cc(C(CC(=O)O)C(=O)O)cc(-c4cc(Cl)cc(Br)c4O)c3O)nc2c1 (stereo unspecified) | 9 nM | 398
Cc1cccc(-c2cc(C(CC(=O)O)C(=O)O)cc(-c3nc4ccc(C(=N)N)cc4[nH]3)c2O)c1 (stereo unspecified) | 38 nM | 
N=C(N)c1ccc2nc(-c3cc(C(CC(=O)O)C(=O)O)cc(-c4cccc(CO)c4)c3O)[nH]c2c1 (stereo unspecified) | 21 nM | 
N=C(N)c1ccc2[nH]c(-c3cc(C(CC(=O)O)C(=O)O)cc(-c4cc(Cl)ccc4Cl)c3O)nc2c1 (stereo unspecified) | 250 nM | 35
